Assay results reported in ChEMBL document CHEMBL3232980, “Studies on the antiproliferative effects of tropolone derivatives in Jurkat T-lymphocyte cells” (2014).
Active and inactive are the calls of the source. The calls are words filed in the database; no cut-off is given here.

Assays:
Jurkat [1] = assay: Induction of apoptosis in human Jurkat cells assessed as caspase 8 responsive cells level at 10 uM after 24 hrs by FACS flow cytometric analysis (reference value: 0.32%); type: functional
[2] = molecular target: T1, Histone deacetylase (Homo sapiens) (UniProt Q13547+O15379+Q9UBN7+Q92769+Q9UQL6+Q8WUI4+Q9BY41+Q96DB2+P56524+Q9UKV0+Q969S8); conditions: Jurkat
Jurkat [3] = assay: Cell cycle arrest in human Jurkat cells assessed as accumulation at G1-phase at 10 uM after 24 hrs by propidium iodide staining-based flow cytometric analysis (reference value: 60.90%); type: functional
Jurkat [4] = assay: Induction of apoptosis in human Jurkat cells assessed as early apoptotic cells at 10 uM after 24 hrs by annexin V-FITC/propidium iodide staining-based FACS flow cytometric analysis (reference value: 0.32%); type: functional
In short: (§1)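 About 1 × 10^6 log-phase Jurkat cells treated in 6-well plates; untreated controls. Cells washed in cold PBS and resuspended in annexin-binding buffer (10 mM HEPES, 140 mM NaCl, 2.5 mM CaCl2, pH 7.4). Stained with FITC-annexin V plus propidium iodide, then gated by flow cytometry: live (AnnV−/PI−), early apoptotic (AnnV+/PI−), late apoptotic/necrotic (AnnV+/PI+).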

Jurkat [5] = assay: Cell cycle arrest in human Jurkat cells assessed as accumulation at G2/M-phase at 10 uM after 36 hrs by propidium iodide staining-based flow cytometric analysis (reference value: 14.20%); type: functional
[6] = molecular target: T1, Histone deacetylase (Homo sapiens); conditions: Jurkat; remark: listed apart in the source
Jurkat [7] = assay: Cell cycle arrest in human Jurkat cells assessed as accumulation at G2/M-phase at 10 uM after 12 hrs by propidium iodide staining-based flow cytometric analysis (reference value: 10%); type: functional
Jurkat [8] = assay: Cell cycle arrest in human Jurkat cells assessed as accumulation at S-phase at 10 uM after 12 hrs by propidium iodide staining-based flow cytometric analysis (reference value: 19.5%); type: functional
Jurkat [9] = assay: Induction of apoptosis in human Jurkat cells assessed as viable cells at 10 uM after 24 hrs by annexin V-FITC/propidium iodide staining-based FACS flow cytometric analysis (reference value: 99.3%); type: functional; conditions: read-out: Activity; in short: as §1
Jurkat [10] = assay: Induction of apoptosis in human Jurkat cells assessed as cell death at 10 uM after 24 hrs by annexin V-FITC/propidium iodide staining-based FACS flow cytometric analysis (reference value: 0.348%); type: functional
In short: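 ~1×10^6 log-phase Jurkat cells (RPMI 1640, 10% FBS, pen/strep, L-glutamine) treated in 6-well plates; untreated wells as controls. Cells washed in cold PBS and resuspended in annexin-binding buffer (10 mM HEPES, 140 mM NaCl, 2.5 mM CaCl2, pH 7.4). Stained with fluorescein-annexin V plus PI and read by flow cytometry. Gates: live A−/PI−, early apoptotic A+/PI−, late apoptotic/necrotic A+/PI+.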

Jurkat [11] = assay: Induction of apoptosis in human Jurkat cells assessed as caspase 3/7 activation at 10 uM after 24 hrs by luminescence assay (reference value: 136,627 +/- 31846.96 no unit); type: functional
Jurkat [12] = assay: Cell cycle arrest in human Jurkat cells assessed as accumulation at S-phase at 10 uM after 24 hrs by propidium iodide staining-based flow cytometric analysis (reference value: 20.90%); type: functional
Jurkat [13] = assay: Cell cycle arrest in human Jurkat cells assessed as accumulation at S-phase at 10 uM after 36 hrs by propidium iodide staining-based flow cytometric analysis (reference value: 23%); type: functional
Jurkat [14] = assay: Cell cycle arrest in human Jurkat cells assessed as accumulation at G0/G1-phase at 10 uM after 12 hrs by propidium iodide staining-based flow cytometric analysis (reference value: 4.16%); type: functional
Jurkat [15] = assay: Cell cycle arrest in human Jurkat cells assessed as accumulation at G1-phase at 10 uM after 12 hrs by propidium iodide staining-based flow cytometric analysis (reference value: 65%); type: functional
Jurkat [16] = assay: Cell cycle arrest in human Jurkat cells assessed as accumulation at G2/M-phase at 10 uM after 24 hrs by propidium iodide staining-based flow cytometric analysis (reference value: 14.30%); type: functional
Jurkat [17] = assay: Cell cycle arrest in human Jurkat cells assessed as accumulation at G1-phase at 10 uM after 36 hrs by propidium iodide staining-based flow cytometric analysis (reference value: 59.10%); type: functional
Jurkat [18] = assay: Induction of apoptosis in human Jurkat cells assessed as caspase 3/7 activation at 10 uM after 48 hrs by luminescence assay (reference value: 109,510 +/- 4710.453 no unit); type: functional
[19] = molecular target: T1, Histone deacetylase (Homo sapiens); conditions: Jurkat, at 10 µM
Jurkat [20] = assay: Cell cycle arrest in human Jurkat cells assessed as accumulation at G0/G1-phase at 10 uM after 36 hrs by propidium iodide staining-based flow cytometric analysis (reference value: 1.80%); type: functional
Jurkat [21] = assay: Cell cycle arrest in human Jurkat cells assessed as accumulation at G0/G1-phase at 10 uM after 24 hrs by propidium iodide staining-based flow cytometric analysis (reference value: 2.39%); type: functional
Jurkat [22] = assay: Induction of apoptosis in human Jurkat cells assessed as caspase 3/7 activation at 10 uM after 12 hrs by luminescence assay (reference value: 69,935 +/- 7003.63 no unit); type: functional
Jurkat [23] = assay: Induction of apoptosis in human Jurkat cells assessed as late apoptotic cells at 10 uM after 24 hrs by annexin V-FITC/propidium iodide staining-based FACS flow cytometric analysis (reference value: 0.0401%); type: functional; in short: as §1
Jurkat [24] = assay: Induction of apoptosis in human Jurkat cells assessed as caspase 3/7 activation at 10 uM after 6 hrs by luminescence assay (reference value: 59,417 +/- 10002.74 no unit); type: functional
Jurkat [25] = assay: Increase in p21 protein expression in human Jurkat cells at 10 to 50 uM after 24 hrs by FACS flow cytometric analysis; type: functional, cell-based
In short: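 Jurkat cells (~1 × 10^6, log phase) treated 24 h at 10 or 50 µM; no-inhibitor controls. Fixed in 4% PFA for 20 min, held overnight at 4°C in 5% BSA/PBS, permeabilized with 0.5% Triton X-100, blocked with 10% goat serum. Stained with anti-p21 (1:100) and FITC secondary (1:1000). Read-out was geometric mean fluorescence intensity by flow cytometry.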

Jurkat [26] = assay: Increase in p21 mRNA level in human Jurkat cells at 10 to 50 uM after 24 hrs by quantitative RT-PCR analysis; type: functional, cell-based
In short: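 Roughly 5 × 10^6 Jurkat cells treated 24 h at 10 and 50 µM; untreated cells served as controls. RNA extracted with Trizol, and 2 µg reverse-transcribed. p21 and beta-actin quantified by TaqMan real-time PCR, run in triplicate.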

Row | Structure (SMILES) | Activity (Jurkat [1]) | Activity (Jurkat [3]) | Activity (Jurkat [4]) | Activity (Jurkat [5]) | Activity (Jurkat [7]) | Activity (Jurkat [8]) | viability at 10 µM (Jurkat [9]) | Activity (Jurkat [10]) | RLU (Jurkat [11]) | Activity (Jurkat [12]) | Activity (Jurkat [13]) | Activity (Jurkat [14]) | Activity (Jurkat [15]) | Activity (Jurkat [16]) | Activity (Jurkat [17]) | RLU (Jurkat [18]) | Activity (Jurkat [20]) | Activity (Jurkat [21]) | RLU (Jurkat [22]) | Activity (Jurkat [23]) | further results
1 | O=c1cc(-c2ccccc2)cccc1O | 0.4% | 66.5% | 0.4% | 4.35% | 1.25% | 10.2% | 99.4% | 0.186% | 80438 | 15.8% | 14.6% | 16.3% | 71.5% | 2.58% | 65.9% | 71048 | 13.4% | 13.9% | 110650 | 0.0285% | Flu intensity [2]: 2.12; Flu intensity [6]: 24; inhibition [19]: inactive; RLU (Jurkat [24]): 73949
2 | O=C(CCCCCCC(=O)Nc1ccccc1)NO [VORINOSTAT] | 35.9% | 7.46% | 35.9% | 14.9% | 19.7% | 31.6% | 62.6% | 1.03% | 125484 | 19.9% | 15.6% | 20.4% | 25.9% | 12.3% | 6.9% | 95463 | 60.8% | 48.9% | 157988 | 0.412% | RLU (Jurkat [24]): 53518
3 | O=c1c(O)ccccc1-c1ccccc1 | 0.43% | 70.2% | 0.434% | 2.97% | 1.39% | 11.1% | 98.9% | 0.513% | 76948 | 13.3% | 13.3% | 22.3% | 64.3% | 1.81% | 64.2% | 105357 | 18.5% | 13.9% | 97513 | 0.158% | Flu intensity [2]: 13.7; Flu intensity [6]: 24.6; Activity (Jurkat [25]): Active; Activity (Jurkat [26]): inactive; inhibition [19]: inactive; RLU (Jurkat [24]): 88661
